Experimental data as given in ChEMBL document CHEMBL1926550, “Synthesis and antibacterial activity of naphthyridone derivatives containing mono/difluoro-methyloxime pyrrolidine scaffolds” (2012).
In brackets after ≈: the same amount, converted by molar mass.

Key:
Format in all cases: functional
Klebsiella pneumoniae [1] = test: Antibacterial activity against Klebsiella pneumoniae 10-3 infected KM mouse systemic infection model assessed as decrease in mouse mortality administered orally twice after 1 and 4 hrs post infection measured up to 7 days; conditions: 10-3, po
Procedure, shortened: (§1)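 Strains grown on MH agar at 35 °C for 18 h, suspended in gastric mucin. Male KM mice (19–21 g), groups of 10, infected intraperitoneally with 0.5 mL at 5–10× MLD. Four oral dose levels per drug at 1 and 4 h post infection. Mortality followed 7 days; ED50 with 95% confidence limits by Bliss method.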

Klebsiella pneumoniae [2] = test: Antibacterial activity against Klebsiella pneumoniae 10-1 after 18 hrs by two fold serial dilution method; conditions: 10-1, 18 h
Procedure, shortened: (§2)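 Agar two-fold serial dilution in melted Mueller-Hinton agar, final concentrations 128 down to 0.008 μg/mL. Plates inoculated with 10⁴ cfu and incubated at 35 °C for 18 h. MIC taken as the lowest concentration giving no visible growth on the plate.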

Staphylococcus aureus [3] = test: Antibacterial activity against methicillin-sensitive Staphylococcus aureus 10-5 after 18 hrs by two fold serial dilution method; conditions: 10-5, 18 h; procedure, shortened: as §2
Pseudomonas aeruginosa [4] = test: Antibacterial activity against Pseudomonas aeruginosa 10-2 after 18 hrs by two fold serial dilution method; conditions: 10-2, 18 h; procedure, shortened: as §2
Staphylococcus aureus [5] = test: Antibacterial activity against methicillin-sensitive Staphylococcus aureus 10-3 after 18 hrs by two fold serial dilution method; conditions: 10-3, 18 h; procedure, shortened: as §2
[6] = system: Staphylococcus epidermidis; test: Antibacterial activity against methicillin-sensitive Staphylococcus epidermidis 10-1 after 18 hrs by two fold serial dilution method; conditions: 10-1, 18 h; procedure, shortened: as §2
Escherichia coli [7] = test: Antibacterial activity against Escherichia coli 09-2 after 18 hrs by two fold serial dilution method; conditions: 09-2, 18 h; procedure, shortened: as §2
Staphylococcus aureus [8] = test: Antibacterial activity against methicillin-sensitive Staphylococcus aureus 10-6 after 18 hrs by two fold serial dilution method; conditions: 10-6, 18 h; procedure, shortened: as §2
Enterococcus faecium [9] = test: Antibacterial activity against Enterococcus faecium 09-6 after 18 hrs by two fold serial dilution method; conditions: 09-6, 18 h; procedure, shortened: as §2
Escherichia coli [10] = test: Antibacterial activity against Escherichia coli 10-2 infected KM mouse systemic infection model assessed as decrease in mouse mortality administered orally twice after 1 and 4 hrs post infection measured up to 7 days; conditions: 10-2, po; procedure, shortened: as §1
[11] = system: Staphylococcus epidermidis; test: Antibacterial activity against methicillin-resistant Staphylococcus epidermidis 10-1 after 18 hrs by two fold serial dilution method; conditions: 10-1, 18 h
Procedure, shortened: (§3)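 Agar two-fold serial dilution in melted Mueller-Hinton agar, 128 to 0.008 μg/mL. Plates inoculated with 10⁴ cfu, incubated 35 °C for 18 h. MIC taken as lowest concentration giving no visible growth on the plate.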

Pseudomonas aeruginosa [12] = test: Antibacterial activity against Pseudomonas aeruginosa ATCC 27853 after 18 hrs by two fold serial dilution method; conditions: ATCC 27853, 18 h; procedure, shortened: as §2
Escherichia coli [13] = test: Antibacterial activity against Escherichia coli 10-2 after 18 hrs by two fold serial dilution method; conditions: 10-2, 18 h; procedure, shortened: as §2
Enterococcus faecium [14] = test: Antibacterial activity against Enterococcus faecium 09-5 after 18 hrs by two fold serial dilution method; conditions: 09-5, 18 h; procedure, shortened: as §2
Staphylococcus aureus [15] = test: Antibacterial activity against methicillin-sensitive Staphylococcus aureus 10-4 after 18 hrs by two fold serial dilution method; conditions: 10-4, 18 h; procedure, shortened: as §2
Pseudomonas aeruginosa [16] = test: Ratio of gemifloxacin ED50 to compound ED50 for Pseudomonas aeruginosa 10-1 infected KM mouse systemic infection model
Staphylococcus aureus [17] = test: Antibacterial activity against Staphylococcus aureus ATCC 25923 after 18 hrs by two fold serial dilution method; conditions: ATCC 25923, 18 h; procedure, shortened: as §2
Staphylococcus aureus [18] = test: Antibacterial activity against methicillin-resistant Staphylococcus aureus 10-2 after 18 hrs by two fold serial dilution method; conditions: 10-2, 18 h; procedure, shortened: as §3
Enterococcus faecalis [19] = test: Antibacterial activity against Enterococcus faecalis 09-2 after 18 hrs by two fold serial dilution method; conditions: 09-2, 18 h; procedure, shortened: as §2
[20] = system: Staphylococcus epidermidis; test: Antibacterial activity against methicillin-resistant Staphylococcus epidermidis 10-4 after 18 hrs by two fold serial dilution method; conditions: 10-4, 18 h; procedure, shortened: as §3
Staphylococcus aureus [21] = test: Antibacterial activity against methicillin-sensitive Staphylococcus aureus 10-1 after 18 hrs by two fold serial dilution method; conditions: 10-1, 18 h; procedure, shortened: as §2
[22] = system: Staphylococcus epidermidis; test: Ratio of ciprofloxacin ED50 to compound ED50 for methicillin-resistant Staphylococcus epidermidis 10-4 infected KM mouse systemic infection model
Staphylococcus aureus [23] = test: Antibacterial activity against methicillin-resistant Staphylococcus aureus 10-2 infected KM mouse systemic infection model assessed as decrease in mouse mortality administered orally twice after 1 and 4 hrs post infection measured up to 7 days; conditions: 10-2, po; procedure, shortened: as §1
Enterococcus faecium [24] = test: Antibacterial activity against Enterococcus faecium 09-3 after 18 hrs by two fold serial dilution method; conditions: 09-3, 18 h; procedure, shortened: as §2
Klebsiella pneumoniae [25] = test: Antibacterial activity against Klebsiella pneumoniae 09-2 after 18 hrs by two fold serial dilution method; conditions: 09-2, 18 h; procedure, shortened: as §2
[26] = system: Staphylococcus epidermidis; test: Ratio of gemifloxacin ED50 to compound ED50 for methicillin-resistant Staphylococcus epidermidis 10-4 infected KM mouse systemic infection model
Escherichia coli [27] = test: Antibacterial activity against Escherichia coli 09-1 after 18 hrs by two fold serial dilution method; conditions: 09-1, 18 h; procedure, shortened: as §2
Staphylococcus aureus [28] = test: Antibacterial activity against methicillin-sensitive Staphylococcus aureus 10-2 after 18 hrs by two fold serial dilution method; conditions: 10-2, 18 h; procedure, shortened: as §2
Enterococcus faecalis [29] = test: Antibacterial activity against Enterococcus faecalis 09-1 after 18 hrs by two fold serial dilution method; conditions: 09-1, 18 h; procedure, shortened: as §2
Staphylococcus aureus [30] = test: Antibacterial activity against methicillin-resistant Staphylococcus aureus 10-3 after 18 hrs by two fold serial dilution method; conditions: 10-3, 18 h; procedure, shortened: as §3
Staphylococcus aureus [31] = test: Antibacterial activity against methicillin-resistant Staphylococcus aureus 10-1 after 18 hrs by two fold serial dilution method; conditions: 10-1, 18 h; procedure, shortened: as §3
Enterococcus faecium [32] = test: Antibacterial activity against Enterococcus faecium 09-2 after 18 hrs by two fold serial dilution method; conditions: 09-2, 18 h; procedure, shortened: as §2
Pseudomonas aeruginosa [33] = test: Ratio of ciprofloxacin ED50 to compound ED50 for Pseudomonas aeruginosa 10-1 infected KM mouse systemic infection model
Escherichia coli [34] = test: Antibacterial activity against Escherichia coli 09-3 after 18 hrs by two fold serial dilution method; conditions: 09-3, 18 h; procedure, shortened: as §2
Streptococcus pneumoniae = test: Antibacterial activity against Streptococcus pneumoniae 10-1 after 18 hrs by two fold serial dilution method; conditions: 10-1, 18 h; procedure, shortened: as §2
Pseudomonas aeruginosa [35] = test: Antibacterial activity against Pseudomonas aeruginosa 10-3 after 18 hrs by two fold serial dilution method; conditions: 10-3, 18 h; procedure, shortened: as §2
[36] = system: Staphylococcus epidermidis; test: Antibacterial activity against methicillin-sensitive Staphylococcus epidermidis 10-2 after 18 hrs by two fold serial dilution method; conditions: 10-2, 18 h; procedure, shortened: as §2
[37] = system: Staphylococcus epidermidis; test: Antibacterial activity against methicillin-resistant Staphylococcus epidermidis 10-2 after 18 hrs by two fold serial dilution method; conditions: 10-2, 18 h; procedure, shortened: as §3
Escherichia coli [38] = test: Antibacterial activity against Escherichia coli 10-1 after 18 hrs by two fold serial dilution method; conditions: 10-1, 18 h; procedure, shortened: as §2
Pseudomonas aeruginosa [39] = test: Antibacterial activity against Pseudomonas aeruginosa 10-1 infected KM mouse systemic infection model assessed as decrease in mouse mortality administered orally twice after 1 and 4 hrs post infection measured up to 7 days; conditions: 10-1, po; procedure, shortened: as §1
Klebsiella pneumoniae [40] = test: Antibacterial activity against Klebsiella pneumoniae 10-3 after 18 hrs by two fold serial dilution method; conditions: 10-3, 18 h; procedure, shortened: as §2
Enterococcus faecium [41] = test: Antibacterial activity against Enterococcus faecium 09-1 after 18 hrs by two fold serial dilution method; conditions: 09-1, 18 h; procedure, shortened: as §2
Enterococcus faecium [42] = test: Antibacterial activity against Enterococcus faecium 09-4 after 18 hrs by two fold serial dilution method; conditions: 09-4, 18 h; procedure, shortened: as §2
Pseudomonas aeruginosa [43] = test: Antibacterial activity against Pseudomonas aeruginosa 10-1 after 18 hrs by two fold serial dilution method; conditions: 10-1, 18 h; procedure, shortened: as §2
[44] = system: Staphylococcus epidermidis; test: Antibacterial activity against methicillin-resistant Staphylococcus epidermidis 10-4 infected KM mouse systemic infection model assessed as decrease in mouse mortality administered orally twice after 1 and 4 hrs post infection measured up to 7 days; conditions: 10-4, po; procedure, shortened: as §1
Staphylococcus aureus [45] = test: Antibacterial activity against methicillin-resistant Staphylococcus aureus 10-4 after 18 hrs by two fold serial dilution method; conditions: 10-4, 18 h; procedure, shortened: as §3
Escherichia coli [46] = test: Antibacterial activity against Escherichia coli ATCC 25922 after 18 hrs by two fold serial dilution method; conditions: ATCC 25922, 18 h; procedure, shortened: as §2
Escherichia coli [47] = test: Antibacterial activity against Escherichia coli 10-3 after 18 hrs by two fold serial dilution method; conditions: 10-3, 18 h; procedure, shortened: as §2

NCC1CN(c2nc3c(cc2F)c(=O)c(C(=O)O)cn3C2CC2)C/C1=N\OC(F)F (racemic)
ED50 (Klebsiella pneumoniae [1]): 100 mg/kg
MIC (Klebsiella pneumoniae [2]): 0.015 µg/mL (≈ 0.0353 µM)
MIC (Staphylococcus aureus [3]): 0.008 µg/mL (≈ 0.0188 µM)
MIC (Pseudomonas aeruginosa [4]): 32 µg/mL (≈ 75.2 µM)
MIC (Staphylococcus aureus [5]): 0.06 µg/mL (≈ 0.141 µM)
MIC [6]: 64 µg/mL (≈ 150 µM)
MIC (Escherichia coli [7]): 32 µg/mL (≈ 75.2 µM)
MIC (Staphylococcus aureus [8]): 0.06 µg/mL (≈ 0.141 µM)
MIC (Enterococcus faecium [9]): 0.06 µg/mL (≈ 0.141 µM)
ED50 (Escherichia coli [10]): 5.83 mg/kg
MIC [11]: 4 µg/mL (≈ 9.4 µM)
MIC (Pseudomonas aeruginosa [12]): 0.5 µg/mL (≈ 1.18 µM)
MIC (Escherichia coli [13]): 0.5 µg/mL (≈ 1.18 µM)
MIC (Enterococcus faecium [14]): 16 µg/mL (≈ 37.6 µM)
MIC (Staphylococcus aureus [15]): 0.5 µg/mL (≈ 1.18 µM)
Ratio ED50 (Pseudomonas aeruginosa [16]): 6.1
MIC (Staphylococcus aureus [17]): 0.015 µg/mL (≈ 0.0353 µM)
MIC (Staphylococcus aureus [18]): 1 µg/mL (≈ 2.35 µM)
MIC (Enterococcus faecalis [19]): 8 µg/mL (≈ 18.8 µM)
MIC [20]: 2 µg/mL (≈ 4.7 µM)
MIC (Staphylococcus aureus [21]): 0.015 µg/mL (≈ 0.0353 µM)
Ratio ED50 [22]: 1.4
ED50 (Staphylococcus aureus [23]): 14.3 mg/kg
MIC (Enterococcus faecium [24]): 16 µg/mL (≈ 37.6 µM)
MIC (Klebsiella pneumoniae [25]): 32 µg/mL (≈ 75.2 µM)
Ratio ED50 [26]: 1.4
MIC (Escherichia coli [27]): 16 µg/mL (≈ 37.6 µM)
MIC (Staphylococcus aureus [28]): 4 µg/mL (≈ 9.4 µM)
MIC (Enterococcus faecalis [29]): 4 µg/mL (≈ 9.4 µM)
MIC (Staphylococcus aureus [30]): 16 µg/mL (≈ 37.6 µM)
MIC (Staphylococcus aureus [31]): 16 µg/mL (≈ 37.6 µM)
MIC (Enterococcus faecium [32]): 32 µg/mL (≈ 75.2 µM)
Ratio ED50 (Pseudomonas aeruginosa [33]): 5.2
MIC (Escherichia coli [34]): 16 µg/mL (≈ 37.6 µM)
MIC (Streptococcus pneumoniae): 0.03 µg/mL (≈ 0.0705 µM)
MIC (Pseudomonas aeruginosa [35]): 4 µg/mL (≈ 9.4 µM)
MIC [36]: 32 µg/mL (≈ 75.2 µM)
MIC [37]: 0.25 µg/mL (≈ 0.588 µM)
MIC (Escherichia coli [38]): 16 µg/mL (≈ 37.6 µM)
ED50 (Pseudomonas aeruginosa [39]): 21.3 mg/kg
MIC (Klebsiella pneumoniae [40]): 0.5 µg/mL (≈ 1.18 µM)
MIC (Enterococcus faecium [41]): 32 µg/mL (≈ 75.2 µM)
MIC (Enterococcus faecium [42]): 0.125 µg/mL (≈ 0.294 µM)
MIC (Pseudomonas aeruginosa [43]): 0.5 µg/mL (≈ 1.18 µM)
ED50 [44]: 16.9 mg/kg
MIC (Staphylococcus aureus [45]): 32 µg/mL (≈ 75.2 µM)
MIC (Escherichia coli [46]): 0.008 µg/mL (≈ 0.0188 µM)
MIC (Escherichia coli [47]): 8 µg/mL (≈ 18.8 µM)
